The values that follow come from ChEMBL document CHEMBL4033622, “Synthesis and the interaction of 2-(1H-pyrazol-4-yl)-1H-imidazo[4,5-f][1,10]phenanthrolines with telomeric DNA as lung cancer inhibitors” (Eur J Med Chem, 2017).

Assay [1] deals with A549. Description: Cytotoxicity against human A549 cells assessed as cell growth inhibition at 10 uM after 36 hrs by CCK8 assay. It is filed as functional, cell-based.
Another assay has as its system MRC5. Description: Cytotoxicity against human MRC5 cells after 36 hrs by CCK8 assay. The conditions noted are these: MRC5, 36 h. It is filed as cell-based. On the technique in general: Tetrazolium assays rely on reduction of a dye to a coloured formazan, in cell work by metabolically active cells.
Assay [2] deals with A549. Description: Anti-migratory activity against human A549 cells assessed as […] at 0.1 uM after 48 hrs by wound healing assay relative to control. It is filed as functional. The conditions noted are these: A549, 48 h. The gist of the method: (§1)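 A549 monolayer seeded at 1 × 10⁵ cells/mL and grown 24 h, then scratched with a pipette tip. Compounds were added and cells kept 48 h in serum-free medium, then photographed. Migration distance was measured against lines fitted to the wound edges, with three points per plate. Inhibition (%) = (1 − D_drug/D_control) × 100. Mean ± SD of three independent experiments in triplicate.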

Assay [3] is described as follows: Selectivity index, ratio of IC50 for human MRC5 cells to IC50 for human A549 cells. Type of assay: functional.
For assay [4], the species on record is Homo sapiens. Description: Binding affinity to human telomeric 26 G-quadruplex DNA assessed as change in melting temperature at drug/DNA ratio of 1:10 by UV spectrophotometry (reference value: 39.34 degC).
For assay [5], the system named is A549. Description: Cytotoxicity against human A549 cells after 36 hrs by CCK8 assay. It is filed as functional, cell-based. The conditions noted are these: A549, 36 h.
The species named for assay [6] is Homo sapiens. Description: Binding affinity to human telomeric 26 G-quadruplex DNA up to 20 uM after 24 hrs by SYBR gold staining based electrophoretic mobility shift assay.
Assay [7] concerns A549. The assay is described as follows: Anti-migratory activity against human A549 cells assessed as […] at 0.05 uM after 48 hrs by wound healing assay relative to control. Type of assay: functional. The conditions noted are these: A549, 48 h. The gist of the method: as §1
Assay [8] relates to A549. The assay is described as follows: Anti-migratory activity against human A549 cells assessed as […] at 0.2 uM after 48 hrs by wound healing assay relative to control. It is filed as functional. The conditions noted are these: A549, 48 h. The essentials: as §1
For assay [9], the system named is A549. The assay is described as follows: Cytotoxicity against human A549/ATCC cells after 48 hrs by sulforhodamine B assay. It is filed as functional, cell-based. The following applies: A549, 48 h. (In SRB staining, fixed cells bind dye roughly in proportion to their protein.)
Assay [10] is filed under the species Homo sapiens. Description: Binding affinity to human telomeric 26 double stranded DNA up to 40 uM after 24 hrs by SYBR gold staining based electrophoretic mobility shift assay. A general note: A gel shift assay detects complexes by their altered migration in electrophoresis.
The species named for assay [11] is Homo sapiens. Description: Binding affinity to human telomeric 26 mutated DNA up to 40 uM after 24 hrs by SYGR gold staining based electrophoretic mobility shift assay.
Assay [12] is filed under the species Homo sapiens. Description: Binding affinity to human telomeric 26 G-quadruplex DNA after 24 hrs by SYBR gold staining based electrophoretic mobility shift assay.

Calls of active or inactive are those of the source. The calls are words filed in the database; no cut-off is given here.

`CN(C)CCCn1cc(-c2nc3c4cccnc4c4ncccc4c3[nH]2)c(-c2ccc(Cl)cc2)n1`: the “growth inhibition (GI)” value with A549 [1] was “Active”.

Take `Clc1ccc(-c2n[nH]cc2-c2nc3c4cccnc4c4ncccc4c3[nH]2)cc1`: in the assay with A549 [1], the “growth inhibition (GI)” value is “Active”.

Turning to `Cc1ccc(-c2nn(C)cc2-c2nc3c4cccnc4c4ncccc4c3[nH]2)cc1`, the “growth inhibition (GI)” value in the assay on A549 [1] was “Active”.

By IC50 is commonly meant the concentration that gives 50% inhibition. Broadly, the ΔTm is the shift of the melting midpoint relative to a reference. Consider `Fc1ccc(-c2nn(Cc3ccccc3)cc2-c2nc3c4cccnc4c4ncccc4c3[nH]2)cc1`, for which the IC50 in the assay on MRC5 is 3.8 µM; in the assay on A549 [5], 1.78 µM. Also, the inhibition of growth at 0.1 µM with A549 [2] turned out to be 86.6%. The “growth inhibition (GI)” value in the assay with A549 [1] is “Active”. Besides, in assay [3], the “Ratio IC50” value is listed as 2.13. Further, the thermal shift (ΔTm) in the assay listed under Homo sapiens [4] is 12.4 °C. In addition, the result in the assay listed under Homo sapiens [6] was inactive. Moreover, the inhibition of growth at 0.05 µM in the assay with A549 [7] was determined as 34.5%. Further, in the assay with A549 [8], the inhibition of growth at 0.2 µM amounted to 93.3%.

For `CN(C)CCCn1cc(-c2nc3c4cccnc4c4ncccc4c3[nH]2)c(-c2ccc(Br)cc2)n1`, the “growth inhibition (GI)” value in the assay with A549 [1] is “Active”.

With `Cn1cc(-c2nc3c4cccnc4c4ncccc4c3[nH]2)c(-c2ccc(Cl)cc2)n1`, in the assay on A549 [1], the “growth inhibition (GI)” value was “Active”.

The term GI50 denotes the concentration that inhibits growth by half. `Oc1cn(-c2ccc(Cl)cc2)nc1-c1n[nH]c(=S)n1-c1ccc(F)cc1` gave a GI50 in the assay on A549 [9] of 13.2 µM.

Consider `O=[N+]([O-])c1ccc(-n2cc(-c3nc4c5cccnc5c5ncccc5c4[nH]3)c(-c3ccc(Cl)cc3)n2)c([N+](=O)[O-])c1`, for which the “growth inhibition (GI)” value with A549 [1] was “Active”.

Turning to `Cc1ccc(-c2nn(-c3ccc([N+](=O)[O-])cc3[N+](=O)[O-])cc2-c2nc3c4cccnc4c4ncccc4c3[nH]2)cc1`, the “growth inhibition (GI)” value in the assay on A549 [1] is “Active”.

As for `Cn1cc(-c2nc3c4cccnc4c4ncccc4c3[nH]2)c(-c2ccc(F)cc2)n1`, in the assay with A549 [1], the “growth inhibition (GI)” value is “Active”.

On to `CN(C)CCCn1cc(-c2nc3c4cccnc4c4ncccc4c3[nH]2)c(-c2ccc(F)cc2)n1`, for which the “growth inhibition (GI)” value in the assay with A549 [1] is “Active”.

For the molecule `Brc1ccc(-c2n[nH]cc2-c2nc3c4cccnc4c4ncccc4c3[nH]2)cc1`, the “growth inhibition (GI)” value with A549 [1] is “Active”.

As to `Cc1ccc(-c2nn(Cc3ccccc3)cc2-c2nc3c4cccnc4c4ncccc4c3[nH]2)cc1`, the IC50 with MRC5 came out at 4.76 µM; in the assay on A549 [5] it was 2.75 µM. In addition, in the assay on A549 [2], the inhibition of growth at 0.1 µM turned out to be 54.6%. Also, the “growth inhibition (GI)” value in the assay on A549 [1] was “Active”. For the same molecule, the “Ratio IC50” value in [3] came out at 1.73. In addition, the thermal shift (ΔTm) in the assay filed under Homo sapiens [4] stood at 16.3 °C. For the same molecule, the result in the assay listed under Homo sapiens [6] was inactive. For the same molecule, the inhibition of growth at 0.05 µM with A549 [7] was 16.3%. Also, in the assay with A549 [8], the inhibition of growth at 0.2 µM was 85.8%.

In the case of `Brc1ccc(-c2nc3c4cccnc4c4ncccc4c3[nH]2)cc1`, the concentration for half-maximal inhibition (IC50) is 6.88 µM in the assay on MRC5 and 1.69 µM with A549 [5]. For the same molecule, the inhibition of growth at 0.1 µM with A549 [2] was determined as 23.7%. For the same molecule, the “growth inhibition (GI)” value in the assay on A549 [1] was “Active”. Also, the result in the assay listed under Homo sapiens [10], in the assay listed under Homo sapiens [11] and in the assay filed under Homo sapiens [6] was inactive. Further, in assay [3], the “Ratio IC50” value is given as 4.07. The ΔTm in the assay filed under Homo sapiens [4] was determined as 11 °C. In addition, in the assay on A549 [7], the inhibition of growth at 0.05 µM was 16.1%. The inhibition of growth at 0.2 µM in the assay on A549 [8] was determined as 56.1%.

In the case of `Cn1cc(-c2nc3c4cccnc4c4ncccc4c3[nH]2)c(-c2ccc(Br)cc2)n1`, the “growth inhibition (GI)” value in the assay with A549 [1] was “Active”.

As for `O=[N+]([O-])c1ccc(-n2cc(-c3nc4c5cccnc5c5ncccc5c4[nH]3)c(-c3ccc(Br)cc3)n2)c([N+](=O)[O-])c1`, the “growth inhibition (GI)” value in the assay on A549 [1] is “Active”.

As for `Cc1ccc(-c2n[nH]cc2-c2nc3c4cccnc4c4ncccc4c3[nH]2)cc1`, the “growth inhibition (GI)” value with A549 [1] was “Active”.

Take `O=[N+]([O-])c1ccc(-n2cc(-c3nc4c5cccnc5c5ncccc5c4[nH]3)c(-c3ccc(F)cc3)n2)c([N+](=O)[O-])c1`: in the assay on A549 [1], the “growth inhibition (GI)” value was “Active”.

Consider `Fc1ccc(-c2n[nH]cc2-c2nc3c4cccnc4c4ncccc4c3[nH]2)cc1`, for which, in the assay on A549 [1], the “growth inhibition (GI)” value was “Active”.

On to `Clc1ccc(-c2nn(Cc3ccccc3)cc2-c2nc3c4cccnc4c4ncccc4c3[nH]2)cc1`, for which the IC50 with MRC5 came to 4.17 µM; in the assay with A549 [5] it was 2.08 µM. Moreover, the inhibition of growth at 0.1 µM with A549 [2] was 54.2%. Besides, in the assay with A549 [1], the “growth inhibition (GI)” value was “Active”. In addition, the “Ratio IC50” value in assay [3] is 2. The ΔTm in the assay filed under Homo sapiens [4] came out at 13.5 °C. For the same molecule, in the assay listed under Homo sapiens [6], the result was inactive. The inhibition of growth at 0.05 µM with A549 [7] worked out at 24.7%. Further, the inhibition of growth at 0.2 µM in the assay with A549 [8] was 94.4%.

Take `Cc1ccc(-c2nn(CCCN(C)C)cc2-c2nc3c4cccnc4c4ncccc4c3[nH]2)cc1`: the “growth inhibition (GI)” value in the assay with A549 [1] is “Active”.

With `Nc1ccc(-n2cc(-c3nc4c5cccnc5c5ncccc5c4[nH]3)c(-c3ccc(Br)cc3)n2)nn1`, in the assay on A549 [1], the “growth inhibition (GI)” value was “Active”.

In the case of `Brc1ccc(-c2nn(Cc3ccccc3)cc2-c2nc3c4cccnc4c4ncccc4c3[nH]2)cc1`, the concentration for half-maximal inhibition (IC50) in the assay with MRC5 came out at 3.83 µM; with A549 [5] it was 1.48 µM. Besides, the inhibition of growth at 0.1 µM with A549 [2] came out at 78.8%. Further, in the assay on A549 [1], the “growth inhibition (GI)” value was “Active”. Also, the result in the assay filed under Homo sapiens [10] and in the assay listed under Homo sapiens [11] was inactive. The Activity entry in the assay filed under Homo sapiens [12] was “Dose-dependent effect”. Moreover, the “Ratio IC50” value in assay [3] is recorded as 2.58. Further, the thermal shift (ΔTm) in the assay filed under Homo sapiens [4] came to 20.5 °C. Further, in the assay filed under Homo sapiens [6], the outcome was Active. Moreover, the inhibition of growth at 0.05 µM with A549 [7] came out at 48.3%. In the assay on A549 [8], the inhibition of growth at 0.2 µM came to 98.4%.
